Most compounds without a hit are left out; they make up all but 1.7% or so of the library.
GALR2 antag: GALR2 antagonists in receptor-expressing cells, primary screen. antagonist mode. AID 828, 2007. Galanin receptor type 2 (Homo sapiens), O43603. inhibition, % at 4 µM. 140,000 compounds, 0.39% hits;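 note: cells stimulated with galanin 1-16 at roughly its EC80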
Target sequence (O43603 whole entry, looked up): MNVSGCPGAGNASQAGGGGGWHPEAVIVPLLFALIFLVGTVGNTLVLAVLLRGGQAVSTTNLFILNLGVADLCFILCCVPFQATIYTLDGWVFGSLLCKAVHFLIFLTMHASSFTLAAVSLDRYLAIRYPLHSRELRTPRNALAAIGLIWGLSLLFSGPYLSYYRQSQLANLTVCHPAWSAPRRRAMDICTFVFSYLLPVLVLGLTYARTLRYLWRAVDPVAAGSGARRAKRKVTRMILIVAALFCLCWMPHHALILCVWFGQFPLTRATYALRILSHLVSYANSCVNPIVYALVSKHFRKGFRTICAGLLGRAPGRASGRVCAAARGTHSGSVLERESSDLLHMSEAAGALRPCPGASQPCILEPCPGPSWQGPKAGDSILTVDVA
GALR2 ag: GALR2 receptor agonists, primary screen, cell-based. Galanin receptor type 2 (Homo sapiens), O43603. GALR2-expressing cells, agonist activation read-out. activation, % (concentration not given with the values). 140,000 compounds, 0.48% hits. AID 803, 2007; in the data active = activation above about 5%, passing the limit was not always enough
S1P2 blocker: human S1P2 receptor antagonists, primary screen, cell-based; 97,000 compounds, 0.21% hits; AID 736, 2007; Sphingosine 1-phosphate receptor 2 (Homo sapiens), O95136; cell-based S1P2 antagonist assay, inhibition at 5 uM; inhibition, % at 5 µM; in the data active = inhibition above about 45%;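 note: CRE beta-lactamase reporter cells expressing human S1P2 stimulated with S1P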
S1P2 agonist: S1P2 receptor agonists, primary screen, cell-based | activation, % at 4.5 µM | S1P2-expressing cell line, agonist reporter read-out | AID 729, 2007 | 97,000 compounds, 0.46% hits | Sphingosine 1-phosphate receptor 2 (Homo sapiens), O95136; in the data active = activation above about 16%
Rev-RRE block: HIV-1 Rev-RRE binding inhibitors, primary screen, biochemical, FRET, protein-RNA interaction. Rev peptide-RRE RNA binding. 97,000 compounds, 0.79% hits. inhibition, % at 8 µM. AID 704, 2007. P05866;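 active = inhibition above the screen-wide mean plus 3 SD, cut at about 35% in these data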
Target sequence (P05866 whole entry, looked up): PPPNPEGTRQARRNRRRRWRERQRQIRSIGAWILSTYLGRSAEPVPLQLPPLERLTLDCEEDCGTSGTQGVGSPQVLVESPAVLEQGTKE
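Test system – labelled RRE RNA duplex and labelled Rev peptide · Reagent – labelled Rev peptide · Doses – one concentration, 8 µM nominal · Incubation – 5 + 15 min at 25 °C · Signal – FRET fluorescence readout · Read-out basis – % inhibition of FRET ratio versus controls · Control set – DMSO wells as 0% and neomycin B wells as 100% inhibition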
EphB4 antag: EphB4-ephrin-B2 interaction antagonists, primary screen, biochemical, TNYL-RAW peptide probe, fluorescence polarization. Ephrin type-B receptor 4 (Homo sapiens), P54760. inhibition, % at 7 µM. EphB4 LBD / TNYL-RAW-Alexa532 peptide. 97,000 compounds, 0.15% hits;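 active = inhibition above the screen-wide mean inhibition plus 3 SD, cut at about 15% in these data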
GALR2 agon conf: GALR2 agonists, retest of hits, confirmation, cell-based | shares compounds with GALR2 ag | GALR2-expressing cells, agonist activation | activation, % at 5.6 µM | 460 compounds, 10% hits | AID 864, 2007; in the data active = activation above about 8.4%
BLA activ ctr: activators of NFAT-driven beta-lactamase reporter, confirmation, counter-screen for GALR2 agonist project, CHO NFAT-bla cells, FRET readout. shares compounds with GALR2 ag. beta-lactamase FRET activation. activation, % at 5.6 µM. 460 compounds, 10% hits. AID 865, 2007;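 active = activation above the screen-wide mean activation plus 3 SD, cut at about 8% in these data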
GALR2 blk conf: GALR2 antagonists, retest of hits, confirmation, cell-based; GALR2-expressing cells, antagonist mode, inhibition; inhibition, % at 4 µM; shares compounds with GALR2 antag; 480 compounds, 60% hits;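 note: cells stimulated with galanin at about its EC80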
BLA inhib ctr: inhibitors of NFAT-driven beta-lactamase reporter, confirmation, counter-screen for GALR2 antagonist project, CHO NFAT-bla cells, FRET readout; shares compounds with GALR2 antag; 480 compounds, 36% hits; AID 867, 2007; inhibition, % at 4.2 µM; thapsigargin-stimulated;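 active = inhibition above the mean inhibition across tested compounds plus 3 SD, cut at about 27% in these data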
A number is an active result; 0 = inactive; - = not tested or not shown; [ ] = dose if it differs, or a comment. Cut-off read from the data, not from the text of the source, unless noted: active = inhibition above about 27%; inactive = the rest.

SMILES	GALR2 antag	GALR2 ag	S1P2 blocker	S1P2 agonist	Rev-RRE block	EphB4 antag	GALR2 blk conf	BLA inhib ctr	others
Cc1ccc(-n2nc3cc(C)c(N)cc3n2)cc1	0	0	0	0	0	0	-	-	GALR2 agon conf=0;BLA activ ctr=0
CCOC(=O)C1=C(CSc2nc(-c3ccccc3)ccc2C#N)OC(N)=C(C#N)C1c1cccnc1 (stereo not drawn)	29	0	0	0	37	0	30	0
CCN(CC)c1ccc(NC(=O)Cn2c(C(C)NC(=O)c3ccccc3)nc3ccccc32)cc1 (stereo not drawn)	0	11	-	-	-	-	-	-	GALR2 agon conf=0;BLA activ ctr=0
O=c1[nH]c(/C=C/c2ccccc2OC(F)F)nc2c1cnn2-c1ccccc1	0	15	-	-	-	-	-	-	GALR2 agon conf=8.8;BLA activ ctr=0
Cc1cccc(NC(=O)c2ccccc2NC(=O)C2CCCCC2)c1C	42	0	0	0	0	0	0	0
O=S(=O)(NCc1ccc2c(c1)OCO2)c1cccc(S(=O)(=O)N2CCOCC2)c1	0	0	0	0	0	0	-	-
CN(C)c1ccc(/C=C/c2nc3ccccc3s2)cc1	45	20	58	0	106[fluorescence artefact?]	0	32	41	GALR2 agon conf=0;BLA activ ctr=9.6
O=C(Cn1c(=O)oc2cc(S(=O)(=O)N3CCCCCC3)ccc21)NC1CCCCCCC1	0	0	0	0	0	0	-	-
CN(C(=O)COc1ccccc1C(=O)NCCOc1ccccc1)c1ccccc1	29	0	-	-	-	-	43	0
Cc1cc2nn(-c3cccc4ccccc34)nc2cc1N	0	0	0	0	0	0	-	-
CC(C)(C)C1=C(C#N)C(c2ccncc2)C(C#N)=C(N)O1 (stereo not drawn)	32	0	-	-	-	-	0	0
O=C(/C=C/c1ccccc1)Nc1ncn[nH]1	30	0	0	0	0	0	37	0
Cc1nn2cc(-c3ccc(Cl)cc3)nc2s1	0	0	0	0	0	0	-	-	GALR2 agon conf=0;BLA activ ctr=0
Cc1ccc(C2CC(=O)Nc3cc4c(cc32)OCO4)o1 (stereo not drawn)	34	0	0	0	0	0	0	0
CCCOc1ccc(OC(=O)c2ccc(Br)o2)cc1	0	0	0	0	0	0	-	-
Cc1ccccc1OCC(=O)N/N=C/c1cccn1C	0	0	0	0	0	0	-	-
O=C(COc1ccccc1)Nc1sc2c(c1C(=O)NCc1cccnc1)CCCC2	0	0	0	0	0	0	-	-	GALR2 agon conf=0;BLA activ ctr=0
COc1ccc(-c2n[nH]c(C)c2-c2cc(OC)ccc2O)cc1	0	0	0	0	0	0	-	-	GALR2 agon conf=0;BLA activ ctr=0
C=CCn1nc([N+](=O)[O-])nc1Sc1cccc2cccnc12	31	0	-	-	-	-	0	0
O=C(Nc1c2c(nc3ccccc13)CCCC2)c1ccccc1Cl	0	0	-	-	-	-	-	-
Cc1ccc2cc(/C=N/Nc3nc4ccccc4[nH]3)c(Cl)nc2c1	98	0	-	-	-	-	0	0
COc1ccc(-c2cc(-c3cc(OC)ccc3O)[nH]n2)cc1	0	0	0	0	0	0	-	-
CCOc1ccccc1C(=O)N(Cc1ccccc1)Cc1cc2cc3c(cc2[nH]c1=O)OCCO3	0	0	0	0	0	0	-	-
CCN(CC)c1ccc(/C=N/Nc2nc3ccccc3[nH]2)c(O)c1	43	0	0	0	0	0	45	0
CCNC(=O)COc1ccc(C=O)cc1OC	66	0	-	-	-	-	0	0
SMILES	GALR2 antag	GALR2 ag	S1P2 blocker	S1P2 agonist	Rev-RRE block	EphB4 antag	GALR2 blk conf	BLA inhib ctr	others
Cc1oc2cc3oc(=O)c4c(c3cc2c1C)CCC4	0	0	0	0	0	0	-	-
COc1cccc(/C=N/Nc2nc(N3CCCC3)nc(N3CCCC3)n2)c1O	29	0	0	0	0	0	0	0
COC(=O)Nc1ccc2c(c1)N(C(=O)CCN1CCN3CCCC3C1)c1ccccc1CC2 (stereo not drawn)	28	0	-	-	-	-	0	0
O=C(Cc1ccccc1)NC(=S)Nc1cccc(C(F)(F)F)c1	0	0	0	0	0	0	-	-
Cc1ccc(-c2c3c(=O)n(C)c(=O)n(C)c3c3nnc4ccccc4n23)cc1	0	0	0	0	0	0	-	-
COc1ccc(-c2cn3nc4c(nc3n2)CCCC4)cc1	31	0	0	0	98[fluorescence artefact?]	0	0	0
O=C(OCn1ncc(Cl)c(Cl)c1=O)c1ccccc1Cl	95	0	84	0	0	0	93	82
O=C(OCn1ncc(Cl)c(Cl)c1=O)c1ccc(F)cc1	91	0	80	0	0	0	93	86
O=c1oc2cc(O)ccc2cc1-c1nc2c(s1)CCc1ccccc1-2	37	14	-	-	-	-	66	70	GALR2 agon conf=0;BLA activ ctr=0
O=C(CCl)N1N=C(c2ccco2)CC1c1cccs1 (stereo not drawn)	29	0	-	-	-	-	33	0
COc1ccc(/C=C/C(=O)Nc2sc3c(c2C(=O)NCc2cccnc2)CCCC3)cc1	0	0	0	0	0	0	-	-
Cc1ccc(/C=N/Nc2ccnc3cc(Cl)ccc23)c(C)c1	32	14	-	-	-	-	42	42	GALR2 agon conf=19;BLA activ ctr=10
O=S1(=O)N=C(N(CCO)/N=C/C=C/c2ccccc2)c2ccccc21	0	0	-	-	-	-	-	-
Cc1sc2ncnc(NCc3cccs3)c2c1C	28	0	0	0	0	0	0	0
O=C(Cc1cc(=O)oc2cc(O)ccc12)NCC1CCC(C(=O)O)CC1 (stereo not drawn)	0	0	0	0	0	0	-	-	GALR2 agon conf=0;BLA activ ctr=0
CCOC(=O)CCCNC(=O)COC(=O)[C@@H]1CCCN1S(=O)(=O)c1ccc(Cl)cc1	0	0	-	-	-	-	-	-
Cc1sc(NC(=S)NC(=O)CCc2ccccc2)c(C(N)=O)c1C	33	0	-	-	-	-	28	36
Cc1cccc(NC(=O)/C=C/c2ccc([N+](=O)[O-])s2)c1	32	0	-	-	-	-	46	47
N#Cc1ccc(NC(=O)C2CC(c3ccc(F)cc3)=NO2)cc1 (stereo not drawn)	0	0	0	0	0	0	-	-
C/C(=N/NC(=O)C1CCN(S(=O)(=O)c2ccc(C)cc2)CC1)c1cccc([N+](=O)[O-])c1	0	0	-	-	-	-	-	-
O=C(N1CCN(c2cccc(Cl)c2)CC1)C1(c2cccs2)CCOCC1	0	0	-	-	-	-	-	-
Cc1ccc(NC(=O)/C=C/c2ccc([N+](=O)[O-])s2)c(C)c1	33	0	-	-	-	-	54	55
Nc1c(C(=O)Nc2nccs2)sc2nc(-c3cccs3)cc(C(F)(F)F)c12	47	0	0	0	104[fluorescence artefact?]	0	0	0

Screens deposited in PubChem BioAssay by The Scripps Research Institute Molecular Screening Center.
